Test results published in ChEMBL document CHEMBL1158139, “Bioactive oligostilbenoids from the stem bark of Hopea exalata” (J Nat Prod, 2006).
Values after ≈ are worked out from the molar mass of the structure shown.

How the values were obtained:
[1] = system: Fusarium oxysporum f. sp. vasinfectum; assay: Antifungal activity against Fusarium oxysporum f. sp. vasinfectum by MTT assay; assay type: functional
Procedure, shortened: (§1)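 MIC read visually on microtiter plates, then confirmed colorimetrically with MTT. Each well received RPMI 1640 carrying MTT at 5 mg/mL and was incubated 3 h at 37 °C. Medium was removed and the dye extracted with isopropanol containing 5% mol/L HCl for 30 min at room temperature with gentle agitation. OD read at 550 nm.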

Pyricularia oryzae = assay: Antifungal activity against Pyricularia oryzae by MTT assay; assay type: functional
Cytospora mali = assay: Antifungal activity against Valsa mali by MTT assay; assay type: functional; procedure, shortened: as §1
Alternaria alternata = assay: Antifungal activity against Alternaria alternata by MTT assay; assay type: functional; procedure, shortened: as §1
Alternaria solani = assay: Antifungal activity against Alternaria solani by MTT assay; assay type: functional; procedure, shortened: as §1
Colletotrichum lagenaria = assay: Antifungal activity against Colletotrichum lagenarium by MTT assay; assay type: functional; procedure, shortened: as §1
Urease = Urease (Canavalia ensiformis, UniProt P07374); assay: Inhibition of jack bean urease
Urease, sequence (P07374 whole entry): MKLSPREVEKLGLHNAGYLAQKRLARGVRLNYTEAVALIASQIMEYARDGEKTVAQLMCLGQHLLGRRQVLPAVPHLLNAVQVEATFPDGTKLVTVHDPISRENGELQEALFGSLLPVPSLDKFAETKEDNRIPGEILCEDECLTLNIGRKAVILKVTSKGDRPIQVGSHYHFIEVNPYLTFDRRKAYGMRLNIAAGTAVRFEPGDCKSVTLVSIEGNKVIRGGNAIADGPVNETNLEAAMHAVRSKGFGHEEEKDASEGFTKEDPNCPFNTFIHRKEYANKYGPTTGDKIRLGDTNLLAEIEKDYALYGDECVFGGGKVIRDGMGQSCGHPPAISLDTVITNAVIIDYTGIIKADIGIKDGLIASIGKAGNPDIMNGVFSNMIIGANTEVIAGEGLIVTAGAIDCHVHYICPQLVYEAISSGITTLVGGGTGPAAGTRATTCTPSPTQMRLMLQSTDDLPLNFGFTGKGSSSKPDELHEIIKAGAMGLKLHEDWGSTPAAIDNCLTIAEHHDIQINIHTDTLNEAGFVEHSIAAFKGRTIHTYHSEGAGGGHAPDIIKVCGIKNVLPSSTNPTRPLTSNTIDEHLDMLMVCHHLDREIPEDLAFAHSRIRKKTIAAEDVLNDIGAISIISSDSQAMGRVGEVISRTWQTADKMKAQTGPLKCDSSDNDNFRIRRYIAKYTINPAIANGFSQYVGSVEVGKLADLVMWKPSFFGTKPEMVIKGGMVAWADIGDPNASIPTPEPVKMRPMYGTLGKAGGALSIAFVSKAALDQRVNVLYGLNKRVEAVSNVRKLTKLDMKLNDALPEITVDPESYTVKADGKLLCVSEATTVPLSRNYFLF
Procedure, shortened: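 Jack bean urease (4 U) preincubated with test compound (100 µg) for 2 h at room temperature; then 100 mM phosphate buffer pH 6.8 containing 500 mM urea and 0.002% phenol red added, incubated at room temperature; time for ammonium carbonate to raise pH from 6.8 to 7.7 read at 570 nm; IC50 determined; acetohydroxamic acid as positive control.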

Row | SMILES | MIC [1] [µg/mL] | MIC (Pyricularia oryzae) [µg/mL] | MIC (Cytospora mali) [µg/mL] | MIC (Alternaria alternata) [µg/mL] | MIC (Alternaria solani) [µg/mL] | MIC (Colletotrichum lagenaria) [µg/mL] | IC50 (Urease) [µM]
1 | Oc1ccc([C@H]2Oc3cc(O)cc4c3[C@@H]2c2cc(O)cc3c2[C@@H](c2cc(O)cc5c2[C@@H]4[C@H](c2ccc(O)cc2)O5)[C@H](c2ccc(O)cc2)O3)cc1 | 25.2 (≈ 37.1 µM) | 6.25 (≈ 9.21 µM) | > 50 | > 50 | 3.12 (≈ 4.6 µM) | 12.5 (≈ 18.4 µM) | –
2 | CC(=O)NO [ACETOHYDROXAMIC ACID] | – | – | – | – | – | – | 17.3
3 | O=C1C=C2O[C@@H](c3ccc(O)cc3)[C@H]3C2=C(C1=O)[C@H]1c2c(cc(O)cc2[C@@H]2c4c(cc(O)cc43)O[C@H]2c2ccc(O)cc2)O[C@@H]1c1ccc(O)cc1 [HOPEANOLIN] | 6.22 (≈ 8.98 µM) | 0.1 (≈ 0.144 µM) | 1.55 (≈ 2.24 µM) | 22.5 (≈ 32.5 µM) | 1.56 (≈ 2.25 µM) | 10.6 (≈ 15.3 µM) | –
4 | CC(=O)N1CCN(c2ccc(OCC3COC(Cn4ccnc4)(c4ccc(Cl)cc4Cl)O3)cc2)CC1 (stereo not drawn) [KETOCONAZOLE] | 2.21 (≈ 4.16 µM) | 0.03 (≈ 0.0565 µM) | 0.51 (≈ 0.96 µM) | 1.04 (≈ 1.96 µM) | 0.83 (≈ 1.56 µM) | 0.97 (≈ 1.83 µM) | –
5 | Oc1ccc([C@@H]2c3c(O)cc(O)cc3[C@@H]3c4c(cc(O)c5c4[C@@H]2[C@@H](c2ccc(O)cc2)[C@@H]5c2cc(O)cc(O)c2)O[C@H]3c2ccc(O)cc2)cc1 [PAUCIFLOROL A] | > 50 | 11.5 (≈ 16.9 µM) | > 50 | 1.56 (≈ 2.29 µM) | > 50 | > 50 | –
6 | O=C1c2cc(O)cc3oc(-c4ccc(O)cc4)c(c23)-c2cc(O)cc(O)c2C1c1ccc(O)cc1 (stereo not drawn) [SHOREAPHENOL] | > 50 | 27.3 (≈ 58.5 µM) | 7.13 (≈ 15.3 µM) | – | > 50 | > 50 | 127
7 | Oc1ccc([C@@H]2c3c(O)cc(O)cc3[C@@H]3c4c(cc(O)c5c4[C@H]2[C@H](c2ccc(O)cc2)[C@H]5c2cc(O)cc(O)c2)O[C@H]3c2ccc(O)cc2)cc1 [VATICANOL A] | 12.7 (≈ 18.7 µM) | 3.12 (≈ 4.58 µM) | 20.1 (≈ 29.5 µM) | > 50 | 6.25 (≈ 9.18 µM) | > 50 | –
8 | Oc1ccc([C@@H]2c3cc(O)ccc3[C@@H]3c4c(O)cc(O)cc4[C@@H]2c2c(O)cc(O)c4c2[C@@H]3[C@@H](c2ccc(O)cc2)[C@@H]4c2cc(O)cc(O)c2)cc1 [VATICANOL G] | > 50 | 0.78 (≈ 1.15 µM) | > 50 | > 50 | 24.6 (≈ 36.1 µM) | > 50 | –
